Active and inactive are the calls of the source. The calls are words filed in the database; no cut-off is given here.
Tests used:
HEK293 [1] = test: Inhibition of TLR2 expression in human HEK293 cells at 10 uM treated for 24 hrs measured after serum deprivation by Western blotting; format: functional, cell-based
Procedure, shortened: (§1)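 HEK293 and TLR2-stably-transfected HEK293 cells in RPMI-1640 with 10% heat-inactivated FBS, 37 °C, 5% CO2; compound at 0, 10 or 100 uM for 24 h, then serum deprivation for 0, 12 or 24 h. Equal cell numbers lysed in RIPA buffer, 12% SDS-PAGE, nitrocellulose, anti-TLR2 immunoblot with GAPDH antibody, chemiluminescent detection; mean ± SEM of three independent experiments.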

HEK293 [2] = test: Inhibition of TLR2 expression in human HEK293 cells at 100 uM treated for 24 hrs measured after serum deprivation by Western blotting; format: functional, cell-based; procedure, shortened: as §1
HEK293 [3] = test: Inhibition of TLR2 expression in human HEK293 cells stably transfected with TLR2 at 10 uM treated for 24 hrs measured after serum deprivation by Western blotting; format: functional, cell-based; procedure, shortened: as §1
HEK293 [4] = test: Inhibition of TLR2 expression in human HEK293 cells stably transfected with TLR2 at 100 uM treated for 24 hrs measured after serum deprivation by Western blotting; format: functional, cell-based; procedure, shortened: as §1
[5] = Solubility in water; format: physicochemical; details: buffer
Albumin = Albumin (Homo sapiens, UniProt P02768); test: Binding affinity to human serum albumin; format: ADME; details: isolated protein
[6] = target: Toll-like receptor 2 (Homo sapiens) (UniProt O60603); test: Inhibition of TLR2-mediated apoptosis in human HEK293 cells at 100 uM treated for 24 hrs measured after 12 hrs of serum deprivation by TUNEL assay; format: cell-based
Procedure, shortened: (§2)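 With or without 100 uM for 24 h, then serum deprivation 0, 12 or 24 h, in HEK293 or TLR2/HEK293 cells (RPMI-1640, 10% heat-inactivated FBS). Nucleosomal DNA fragmentation detected by in situ TUNEL kit; apoptotic and total cells counted in random fields to give percent apoptotic cells; mean ± SEM of three independent experiments.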

[7] = target: Toll-like receptor 2 (Homo sapiens) (UniProt O60603); test: Inhibition of TLR2-mediated apoptosis in human HEK293 cells at 100 uM treated for 24 hrs measured after 24 hrs of serum deprivation by TUNEL assay; format: cell-based; procedure, shortened: as §2
[8] = target: Toll-like receptor 2 (Homo sapiens) (UniProt O60603); test: Inhibition of TLR2-mediated apoptosis in human HEK293 cells stably transfected with TLR2 at 100 uM treated for 24 hrs measured after 12 hrs of serum deprivation by TUNEL assay; format: cell-based; procedure, shortened: as §2
[9] = target: Toll-like receptor 2 (Homo sapiens) (UniProt O60603); test: Inhibition of TLR2-mediated apoptosis in human HEK293 cells stably transfected with TLR2 at 100 uM treated for 24 hrs measured after 24 hrs of serum deprivation by TUNEL assay; format: cell-based; procedure, shortened: as §2
[10] = target: Toll-like receptor 2 (Homo sapiens) (UniProt O60603); test: Inhibition of TLR2 in human HEK293 cells stably transfected with TLR2 assessed as decrease in Akt phosphorylation level at Ser473 at 10 uM treated for 24 hrs measured after serum deprivation by Western blotting; format: cell-based
Procedure, shortened: (§3)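 Parental HEK293 or TLR2/HEK293 cells (RPMI-1640, 10% heat-inactivated FBS, 37 °C, 5% CO2) exposed to 0, 10 or 100 uM for 24 h, then serum-deprived 0, 12 or 24 h. RIPA lysates of equal cell numbers run on 12% SDS-PAGE; phospho-Akt (Ser473) and total Akt probed by Western blot, milk block, primary antibody overnight at 4 °C.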

[11] = target: Toll-like receptor 2 (Homo sapiens) (UniProt O60603); test: Inhibition of TLR2 in human HEK293 cells stably transfected with TLR2 assessed as decrease in Akt phosphorylation level at Ser473 at 100 uM treated for 24 hrs measured after serum deprivation by Western blotting; format: cell-based; procedure, shortened: as §3
[12] = target: Toll-like receptor 2 (Homo sapiens) (UniProt O60603); test: Inhibition of TLR2 in human HEK293 cells assessed as decrease in Akt phosphorylation level at Ser473 at 10 uM treated for 24 hrs measured after serum deprivation by Western blotting; format: cell-based; procedure, shortened: as §3
[13] = target: Toll-like receptor 2 (Homo sapiens) (UniProt O60603); test: Inhibition of TLR2 in human HEK293 cells assessed as decrease in Akt phosphorylation level at Ser473 at 100 uM treated for 24 hrs measured after serum deprivation by Western blotting; format: cell-based; procedure, shortened: as §3
[14] = target: Toll-like receptor 2 (Homo sapiens) (UniProt O60603); test: Inhibition of TLR2 in human HEK293 cells stably transfected with TLR2 assessed as decrease in GSK3-beta phosphorylation level at 10 uM treated for 24 hrs measured after serum deprivation by Western blotting; format: cell-based
Procedure, shortened: (§4)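 Cells given 0, 10 or 100 uM for 24 h before 0, 12 or 24 h serum deprivation; HEK293 and TLR2/HEK293 lines cultured in RPMI-1640 plus 10% heat-inactivated FBS. Harvested cells lysed in RIPA buffer, 12% SDS-PAGE, nitrocellulose transfer, immunoblotted for phospho-GSK3beta and total GSK3beta, ECL read-out; mean ± SEM, three independent experiments.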

[15] = target: Toll-like receptor 2 (Homo sapiens) (UniProt O60603); test: Inhibition of TLR2 in human HEK293 cells stably transfected with TLR2 assessed as decrease in GSK3-beta phosphorylation level at 100 uM treated for 24 hrs measured after serum deprivation by Western blotting; format: cell-based; procedure, shortened: as §4
[16] = target: Toll-like receptor 2 (Homo sapiens) (UniProt O60603); test: Inhibition of TLR2 in human HEK293 cells assessed as decrease in GSK3-beta phosphorylation level at 10 uM treated for 24 hrs measured after serum deprivation by Western blotting; format: cell-based; procedure, shortened: as §4
[17] = target: Toll-like receptor 2 (Homo sapiens) (UniProt O60603); test: Inhibition of TLR2 in human HEK293 cells assessed as decrease in GSK3-beta phosphorylation level at 100 uM treated for 24 hrs measured after serum deprivation by Western blotting; format: cell-based; procedure, shortened: as §4

Chain of Toll-like receptor 2 (Homo sapiens) (O60603 whole entry, the tested form may be a part): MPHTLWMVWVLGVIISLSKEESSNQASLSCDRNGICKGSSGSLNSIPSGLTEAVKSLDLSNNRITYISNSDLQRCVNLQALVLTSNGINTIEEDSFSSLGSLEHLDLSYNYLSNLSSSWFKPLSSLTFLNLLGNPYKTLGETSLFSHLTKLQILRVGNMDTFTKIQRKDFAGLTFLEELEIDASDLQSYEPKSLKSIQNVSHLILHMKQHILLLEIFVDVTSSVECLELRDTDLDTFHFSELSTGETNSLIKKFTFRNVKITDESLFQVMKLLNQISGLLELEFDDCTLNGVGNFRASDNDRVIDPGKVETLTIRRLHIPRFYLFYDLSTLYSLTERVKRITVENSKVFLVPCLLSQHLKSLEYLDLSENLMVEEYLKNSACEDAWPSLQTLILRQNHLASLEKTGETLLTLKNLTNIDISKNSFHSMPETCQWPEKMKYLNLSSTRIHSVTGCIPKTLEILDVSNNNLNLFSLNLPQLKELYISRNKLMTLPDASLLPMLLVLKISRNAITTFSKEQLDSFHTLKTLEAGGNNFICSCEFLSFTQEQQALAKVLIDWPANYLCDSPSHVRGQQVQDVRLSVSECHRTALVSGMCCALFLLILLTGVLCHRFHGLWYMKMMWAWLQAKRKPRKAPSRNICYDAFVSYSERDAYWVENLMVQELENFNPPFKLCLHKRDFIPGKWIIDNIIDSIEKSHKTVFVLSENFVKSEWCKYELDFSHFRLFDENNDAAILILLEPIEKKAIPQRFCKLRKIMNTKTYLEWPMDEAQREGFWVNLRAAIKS
Chain of Albumin (P02768 whole entry): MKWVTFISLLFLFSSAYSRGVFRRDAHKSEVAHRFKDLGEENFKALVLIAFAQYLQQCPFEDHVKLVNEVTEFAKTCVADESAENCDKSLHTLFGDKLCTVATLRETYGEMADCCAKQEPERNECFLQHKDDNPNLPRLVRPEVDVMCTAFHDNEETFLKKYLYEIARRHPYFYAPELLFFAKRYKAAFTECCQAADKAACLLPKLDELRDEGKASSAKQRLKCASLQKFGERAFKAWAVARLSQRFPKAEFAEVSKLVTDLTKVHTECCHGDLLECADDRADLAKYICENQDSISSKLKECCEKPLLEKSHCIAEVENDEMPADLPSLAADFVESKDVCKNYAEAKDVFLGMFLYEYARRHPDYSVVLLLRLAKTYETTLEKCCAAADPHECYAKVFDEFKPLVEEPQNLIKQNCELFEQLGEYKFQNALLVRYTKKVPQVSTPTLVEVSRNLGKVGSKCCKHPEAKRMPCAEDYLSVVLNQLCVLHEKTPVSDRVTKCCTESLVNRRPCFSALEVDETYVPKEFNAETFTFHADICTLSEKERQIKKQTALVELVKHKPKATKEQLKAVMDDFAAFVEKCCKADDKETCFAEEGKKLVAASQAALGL

Structure (SMILES)	inhibition (HEK293 [1])	inhibition (HEK293 [2])	inhibition (HEK293 [3])	inhibition (HEK293 [4])	solubility [5]	fold change (FC) (Albumin)	inhibition [6] [%]	inhibition [7] [%]	inhibition [8] [%]	inhibition [9] [%]	Activity [10]	Activity [11]	Activity [12]	Activity [13]	Activity [14]	Activity [15]	Activity [16]	Activity [17]
O=C(O)COc1ccc(/C=C/c2cc(O)cc(O)c2)cc1	inactive	inactive	inactive	inactive														
O=C(O)CCCCCOc1ccc(/C=C/c2cc(O)cc(O)c2)cc1 [RESVERATROL HEXANOIC ACID]	Active	Active	Active	Active	Soluble	40	11	25	20	49	Active	Active	inactive	inactive	Active	Active	inactive	inactive

— ChEMBL document CHEMBL1152955, “Synthetic resveratrol aliphatic acid inhibits TLR2-mediated apoptosis and an involvement of Akt/GSK3beta pathway” (Bioorg Med Chem, 2009)
